Compound activity (PubChem BioAssay)
AP complement: alternative pathway complement inhibition, orthogonal assay. AID 1235. inhibition, % at 5 µM. Human serum alternative complement pathway, LPS-coated ELISA, C3 deposition; tested in compound mixtures. hit rate 0.08% among 62,000;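 active means inhibition above 30% in each of the two pooled mixtures holding the compound, so the lower value exceeds 30%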
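Assay system: Human serum alternative complement pathway, C3 deposition on LPS-coated wells | Incubation: 1 h serum-compound exposure at 37 °C | Doses: 5 µM per compound in ten-compound mixtures | Read-out: Percent inhibition | Technique: ELISA with HRP anti-human C3 antibody, TMB substrate, absorbance 450 nm | Replication: Two pool placements per compound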
DAT uptake mod: changed human dopamine transporter uptake under cocaine IC80; hit rate 1.3% among 110,000; Q01959; LLC-PK1 hDAT cells, [14C]-dopamine uptake with cocaine IC80; actives deviate in either direction; B-score at 10 µM;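 active means Z score or B-score, a plate-position-corrected score, falls beyond the plate's 99.7% confidence bounds, in either direction; inactive means both scores lie inside the 99.7% bounds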
Target sequence (Q01959 whole entry, looked up): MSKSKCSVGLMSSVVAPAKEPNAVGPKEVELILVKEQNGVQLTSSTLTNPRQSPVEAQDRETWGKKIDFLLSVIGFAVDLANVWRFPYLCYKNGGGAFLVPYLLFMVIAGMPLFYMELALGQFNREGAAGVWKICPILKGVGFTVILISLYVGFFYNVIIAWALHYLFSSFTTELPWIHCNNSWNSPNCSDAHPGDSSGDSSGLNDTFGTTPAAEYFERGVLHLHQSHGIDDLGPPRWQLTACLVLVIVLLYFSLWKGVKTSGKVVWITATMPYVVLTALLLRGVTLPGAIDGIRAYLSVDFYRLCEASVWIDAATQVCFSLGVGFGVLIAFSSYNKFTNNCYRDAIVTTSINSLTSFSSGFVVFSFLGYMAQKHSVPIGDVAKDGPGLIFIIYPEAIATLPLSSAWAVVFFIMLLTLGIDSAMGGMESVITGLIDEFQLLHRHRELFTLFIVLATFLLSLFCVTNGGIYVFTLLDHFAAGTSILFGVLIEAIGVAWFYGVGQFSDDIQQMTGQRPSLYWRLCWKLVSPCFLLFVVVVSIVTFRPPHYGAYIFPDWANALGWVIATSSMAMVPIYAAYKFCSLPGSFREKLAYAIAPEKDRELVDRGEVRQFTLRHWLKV
D1 mod: allosterically modulates the human D1 dopamine receptor; P21728; HEK293 D1, CRE-luciferase, dopamine EC30 potentiation; actives deviate in either direction; B-score at 10 µM; hit rate 5.9% among 58,000; AID 641;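 active means luminescence count or its row- and column-corrected plate score outside the 99.7% band of the plate's sample wells, on either side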
WNV protease inh: blocks West Nile virus NS2B-NS3 protease activity | P06935 | WNV NS2B-NS3 protease, fluorogenic substrate Ex360/Em465; hits give low values | z-score (test concentration not listed) | hit rate 0.18% among 65,000; in the data active means z-score below about -3
D1 PAM confirm: D1 receptor (human) allosteric modulation, confirmed; shares compounds with D1 mod; luminescence at 10 µM; HEK293 D1 CRE-luciferase, dopamine EC30 potentiation; hits give high values; AID 642; hit rate 88% among 2,200;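 active means luminescence in either of two replicates above the same-plate mean plus 3 SD of the low-dose dopamine control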
D1 no dopamine: activates D1 CRE-luciferase signal without dopamine present; HEK293 D1 CRE-luciferase, luminescence, no dopamine; hits give high values; hit rate 0.8% among 1,900; luminescence at 10 µM; shares compounds with D1 mod; in the data active means luminescence above about 3900
Isoprot counter: alters isoproterenol CRE-luciferase response in HEK293 cells; shares compounds with D1 mod; HEK293 D1 CRE-luciferase, isoproterenol EC30 counter-screen; hits give high values; luminescence at 10 µM; hit rate 63% among 2,200;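 active means luminescence in either replicate above plate mean of wells with a partly effective reference agonist dose plus 3 SD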;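 further: isoproterenol raises cAMP through native beta-adrenoceptor Gs so signal bypasses D1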
Numbers stand for hits; 0 = inactive; - = no result shown. This excerpt belongs to a sample that is enriched for hits.

SMILES | AP complement | DAT uptake mod | D1 mod | WNV protease inh | D1 PAM confirm | D1 no dopamine | Isoprot counter
Nc1nnc(-c2ccco2)s1 | 0 | 0 | 0 | 0 | - | - | -
COc1cc2cc(C)c(SCC(=O)N3CCOCC3)nc2cc1OC | 0 | 0 | 5.7 | 0 | 10104 | 0 | 4500
Cc1cc(C)n(-c2nc3ccccc3nc2N2CCN(C(=O)c3ccc(Cl)cc3)CC2)n1 | 0 | 0 | 0 | 0 | - | - | -
Cn1c(=O)c2[nH]cnc2n(-c2ccccc2)c1=O | 0 | 0 | 7.3 | 0 | 23812 | 0 | 4140
O=C(CCCn1c(=S)[nH]c2ccc(Br)cc2c1=O)N1CCN(c2ccccn2)CC1 | 0 | 0 | 0 | 0 | - | - | -
CCN1CCN(C(c2ccc(OC)cc2)C(O)C(=O)c2c[nH]c3ccccc23)CC1 (stereo unspecified) | - | 0 | - | - | - | - | -
COc1cccc(C2/C(=C(\O)c3c(C)nc4c(C)cccn34)C(=O)C(=O)N2CCCN(C)C)c1 (stereo unspecified) | 0 | - | 0 | 0 | - | - | -
C=CCNc1nc(Nc2ccc(OC)cc2OC)nc(OCC)n1 | 0 | 0 | 3.8 | 0 | 10064 | 0 | 2932
CCOC(=O)C1=C(C)OC(N)=C(C#N)C1c1cc(OC)c2c(c1)OCO2 (stereo unspecified) | 0 | 0 | 0 | 0 | - | - | -
CC(=O)c1ccc(NC2OC(CO)C(O)C(O)C2O)cc1 (stereo unspecified) | 0 | 0 | 0 | 0 | - | - | -
CCCCS(=O)Cc1ccccc1 (stereo unspecified) | - | 0 | - | - | - | - | -
COc1ccc(/C=N/n2c(SC)nnc2-c2ccccc2)cc1C | 0 | 0 | 16 | 0 | 23520 | 0 | 15392
CCN(CC)c1ccc(C2C(C(=O)OC(C)C)C(=O)CC(C)(O)C2C(=O)OC(C)C)cc1 (stereo unspecified) | - | 0 | - | - | - | - | -
COc1cccc(Cn2c(-c3cccs3)noc2=O)c1 | 0 | 0 | 3.9 | 0 | 8904 | - | 2916
C=CCN1C(=O)/C(=C2\SC(N3CCOCC3)=NC2=O)c2cc(Br)ccc21 | 0 | 0 | 9 | 0 | 17804 | 0 | 4584
CCOC(=O)C(O)(CCC(O)(C(=O)OCC)C(=O)OCC)C(=O)OCC | - | 0 | 5 | 0 | 6712 | 0 | 0
CCCc1cc(C(=O)Nc2sc(C(C)=O)c(C)c2C(=O)OCC)no1 | 0 | 0 | 6.5 | 0 | 7336 | 0 | 0
CCc1ccc(C(C)NC(=O)Cn2cnc3c(=O)n(C)c(=O)n(C)c32)cc1 (stereo unspecified) | - | 0 | - | - | - | - | -
Cc1nn(-c2ccc(C(=O)O)cc2)c(C)c1Oc1ccccc1O | - | 0 | - | - | - | - | -
CC(=O)n1c2ccccc2c2c(C#N)c(N3CCCCC3)sc21 | 0 | - | 0 | 0 | - | - | -
Cc1ccc2nc(NC(=O)c3ccc(Cn4cc(Cl)cn4)o3)sc2c1 | - | 0 | 6.6 | 0 | 0 | 0 | 0
CC1CC(C)CN(c2cc(=O)n(Cc3ccc(F)cc3)c(=O)[nH]2)C1 (stereo unspecified) | - | 0 | - | - | - | - | -
CCOc1ccc(CCNC(=O)c2oc3c(c2C)-c2[nH]ncc2CC3)cc1OCC | 0 | 0 | 11 | 0 | 24696 | 0 | 11928
CNC(=O)N(C1=NCC(C)(C)S1)c1ccc(F)c(Cl)c1 | 0 | 0 | 11 | 0 | 25560 | 0 | 5508
CCNC(=S)NC1CC2CCCC(C1)N2Cc1ccco1 (stereo unspecified) | - | 0 | - | - | - | - | -
SMILES | AP complement | DAT uptake mod | D1 mod | WNV protease inh | D1 PAM confirm | D1 no dopamine | Isoprot counter
CCC(c1nnnn1Cc1ccc(F)cc1)N(CCCO)Cc1cc2cc3c(cc2[nH]c1=O)OCO3 (stereo unspecified) | 0 | 0 | 5.5 | 0 | 0 | 0 | 0
COc1ccccc1CNC(=O)C1CCCN1S(=O)(=O)c1cccc2cccnc12 (stereo unspecified) | 0 | 0 | 0 | 0 | - | - | -
COc1cc(/C=C2\OC(=O)c3c(OC)cccc32)ccc1O | - | 0 | - | - | - | - | -
Cc1cc(Nc2ccc(C)c(F)c2)n2ncnc2n1 | 0 | 0 | 3.3 | 0 | 0 | 0 | 0
CC(C)(C)n1ncc2c(=O)n(Cc3ccc(Cl)cc3Cl)cnc21 | 0 | 0 | 0 | 0 | - | - | -
CNC[C@H](O)c1cccc(O)c1 | 0 | 0 | 17 | 0 | 11024 | 5672 | 16336
CSc1nc2c(c(=O)n1-c1ccccc1)SCC2 | - | 0 | 2.7 | - | 11540 | 0 | 0
Cc1[nH]n(-c2ccc([N+](=O)[O-])cc2)c(=O)c1C=NCCN1CCN(C(=O)c2ccccc2)CC1 | - | 0 | - | - | - | - | -
O=C1CCCC(O)=C1C(C#Cc1ccccc1)C1=C(O)CCCC1=O | 0 | 0 | 3.6 | 0 | 0 | 0 | 0
COC(=O)C1=C(C)N(CCCC(=O)O)C(=O)NC1c1ccccc1Cl (stereo unspecified) | - | 0 | - | - | - | - | -
CC(C)CCSc1nc2c(c(=O)[nH]c(=O)n2C)n1CCc1ccccc1 | - | 0 | 2.6 | 0 | 15840 | 0 | 4020
CCCCN1C(N)=NC[C@@H]1CCCCN | - | 0 | - | - | - | - | -
CCSc1nc(N2CCOCC2)c2ccccc2n1 | 0 | 0 | 10 | 0 | 15840 | - | 3736
CN(C)C(=O)NC(O)C(Cl)Cl (stereo unspecified) | - | 0 | - | - | - | - | -
